The nature of data set [1]: Antioxidant activity assessed as inhibition of xanthine-xanthine oxidase generated superoxide anion radical production assessed as formazone formation at 200 ug/ml after 30 mins by spectrophotometric analysis. In kind it is functional. Summed up:
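Superoxide generation was run with and without compound at 200 µg/mL. Fractions were sonicated in phosphate buffer, and mixtures were incubated at 37 °C for 30 min. The reaction was stopped with glacial acetic acid, and formazone formed was measured spectrophotometrically. Allopurinol was the standard, and values are mean SD of six.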

Data set [2] in a line: Antioxidant activity assessed as inhibition non-enzymatic reactants generated hydroxyl radical production at 200 ug/ml after 90 mins by spectrophotometry. In kind it is functional. Summed up:
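Hydroxyl radicals were generated non-enzymatically from deoxyribose (2.8 mM), FeSO4·7H2O (2 mM), sodium ascorbate (2.0 mM) and H2O2 (2.8 mM) in 50 mM KH2PO4 buffer, pH 7.4. Final volume was 2.5 mL, with or without test compound at 200 µg/mL. Mixtures were incubated at 37 °C for 90 min, MDA formed was measured, and mannitol was the standard. Values are mean SD of six.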

Data set [3] can be described thus: Antioxidant activity assessed as inhibition microsomal lipid peroxidation at 200 ug/ml by thiobarbituric acid test. In kind it is functional. The note with it: Microsome. Summed up:
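Microsomal lipid peroxidation was measured with compound at 200 µg/mL and read as nmol MDA formed per mg protein. α-Tocopherol at 100 µg/mL was the standard. Values are mean SD of six.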

In data set [4] the test system is Rattus norvegicus. As to the kind of experiment: Antiinflammatory activity in albino rat assessed as inhibition of carrageenin-induced paw oedema at 100 mg/kg, po after 3 hrs by plethysmographic analysis relative to control. The data set is classed as functional. Summed up:
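Rats received 100 mg/kg po. Oedema was induced by subplantar injection of 0.1 ml of 1% carrageenin into one hind paw. Paw volume was measured plethysmographically immediately after the injection and at 3 h. The volume difference gave the oedema, and percent inhibition was calculated against the control group. Ibuprofen was the reference at an equivalent dose.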

Data set [5] is described as follows: Toxicity in albino rat assessed as survival at 100 mg/kg, po. In kind it is organism-based. Also noted: dose 100 mg/kg, route oral. The note with it: in vivo, read-out: Activity. In short, it runs like this:
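Albino rats were dosed orally in the carrageenin hind-paw oedema study. Survival was recorded, and animals were examined macroscopically and by autopsy.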

In data set [6] the test system is Rattus norvegicus. Briefly: Toxicity in albino rat at 100 mg/kg, po by autopsy. In kind it is organism-based. On the set-up: dose 100 mg/kg, route oral. The following applies: in vivo.
Data set [7] has as its system Rattus norvegicus. Briefly: Toxicity in albino rat at 100 mg/kg, po by macroscopic analysis. The note with it: in vivo.
A short description of data set [8]: Antioxidant activity assessed as inhibition of xanthine-xanthine oxidase generated superoxide anion radical production assessed as formazone formation at 20 ug/ml after 30 mins by spectrophotometric analysis. In kind it is functional. In short, it runs like this:
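Reaction mixtures in phosphate buffer incubated at 37 °C for 30 min, then stopped with 0.5 mL glacial acetic acid. Superoxide quantified as formazone formed (nmol/min), read spectrophotometrically. Mean SD of six values.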

The nature of data set [9]: Antiinflammatory activity in whole blood assessed as inhibition of LPS-induced TNFalpha production at 200 ug/ml. In kind it is functional.
Data set [10] can be described thus: Antiinflammatory activity in whole blood assessed as inhibition of LPS-induced TNFalpha production at 400 ug/ml. In kind it is functional.
Data set [11] in a line: Antiinflammatory activity in whole blood assessed as inhibition of LPS-induced TNFalpha production. In kind it is functional, tissue-based.
The nature of data set [12]: Antioxidant activity assessed as inhibition non-enzymatic reactants generated hydroxyl radical production at 100 ug/ml after 90 mins by spectrophotometry. The data set is classed as functional.
Data set [13] is described as follows: Antioxidant activity assessed as inhibition microsomal lipid peroxidation at 100 ug/ml by thiobarbituric acid test. The following applies: Microsome. In kind it is functional.

The source made the active and inactive calls. The rule behind the calls is not given here.

Usually inhibition stands for the percentage by which the read-out fell short of the control. In general, inhibition in vivo refers to the share of the control response that was lost under treatment. On to `CCOC(=O)c1cc2cc(/C=C/C(=O)c3ccco3)c3c(ccc4c(C)cc(=O)oc43)c2oc1=O`, for which the inhibition in [1] stood at 30%; in data set [2], 21%; in [3] it was 24%. For the same compound, the inhibition in vivo at 100 mg/kg in data set [4] was found to be 13%. The survival in data set [5] stood at 80%. The Activity entry in data set [6] and in [7] was “Non-toxic” throughout.

`Oc1ncnc2[nH]ncc12`: the inhibition in data set [8] stood at 42%.

For the compound `CC(=O)c1cc2cc(/C=C/C(=O)c3ccco3)c3c(ccc4c(C)cc(=O)oc43)c2oc1=O`, in [4], the inhibition in vivo at 100 mg/kg amounted to 26%. Further, the inhibition at 200 µg/mL in [9] is 25%. Also, in data set [10], the inhibition at 400 µg/mL is 43%. Moreover, the inhibition result in data set [11] was “Dose-dependent effect”.

Consider `OC[C@@H](O)[C@@H](O)[C@H](O)[C@H](O)CO`, for which the inhibition in [12] turned out to be 40%.

For `COC(=O)c1cc2cc(/C=C/C(=O)c3ccc(C)cc3)c3c(ccc4c(C)cc(=O)oc43)c2oc1=O`, the inhibition entry in [4] is “inactive”.

Turning to `CCOC(=O)c1cc2cc(/C=C/C(=O)c3ccccc3)c3c(ccc4c(C)cc(=O)oc43)c2oc1=O`, the inhibition result in data set [4] is “inactive”.

Regarding `COC(=O)c1cc2cc(/C=C/C(=O)c3ccccc3)c3c(ccc4c(C)cc(=O)oc43)c2oc1=O`, the inhibition in data set [1] was 29%; in [2] it was 27%; in data set [3], 23%; in data set [11], “Dose-dependent effect”. In addition, in data set [4], the inhibition in vivo at 100 mg/kg is 33%. Also, the inhibition at 200 µg/mL in data set [9] amounted to 4%. In addition, the inhibition at 400 µg/mL in data set [10] is 21%.

As to `COC(=O)c1cc2cc(/C=C/C(=O)c3ccco3)c3c(ccc4c(C)cc(=O)oc43)c2oc1=O`, the inhibition entry in data set [4] is “inactive”.

For `CC(=O)c1cc2cc(/C=C/C(=O)c3ccc(C)cc3)c3c(ccc4c(C)cc(=O)oc43)c2oc1=O`, the inhibition in vivo at 100 mg/kg in data set [4] turned out to be 29%. Moreover, the inhibition at 200 µg/mL in [9] is 33%. The inhibition at 400 µg/mL in [10] is 47%. Further, the inhibition result in data set [11] was “Dose-dependent effect”.

On to `Cc1c(C)c2c(c(C)c1O)CC[C@@](C)(CCC[C@H](C)CCC[C@H](C)CCCC(C)C)O2`, for which the inhibition in data set [13] turned out to be 41%.

`CCOC(=O)c1cc2cc(/C=C/C(=O)c3ccc(C)cc3)c3c(ccc4c(C)cc(=O)oc43)c2oc1=O`: the inhibition result in [4] was “inactive”.

On to `CC(C)Cc1ccc(C(C)C(=O)O)cc1` (stereo unspecified) [IBUPROFEN], for which the inhibition in vivo at 100 mg/kg in data set [4] was found to be 59.5%.

For the compound `COC(=O)c1cc2cc(/C=C/C(=O)c3cccs3)c3c(ccc4c(C)cc(=O)oc43)c2oc1=O`, the inhibition in vivo at 100 mg/kg in data set [4] turned out to be 3.5%. The survival in [5] is 80%. Moreover, the Activity entry in data set [6] and in data set [7] was “Non-toxic” each time.

Regarding `CCOC(=O)c1cc2cc(/C=C/C(=O)c3cccs3)c3c(ccc4c(C)cc(=O)oc43)c2oc1=O`, the figures for the inhibition in data set [1], in data set [2] and in [3] were 24%, 26% and 27%, respectively. For the same compound, the inhibition in vivo at 100 mg/kg in data set [4] turned out to be 8.77%. In addition, in [5], the survival turned out to be 80%. The Activity result in [6] and in data set [7] was “Non-toxic” in each case.
